Tests used:
[1] = test system: tubulin; test: Inhibition of colchicine binding to tubulin; conditions: data not presented
[2] = test system: NCI full panel of 60 cell lines; test: NCI 5-dose assay, full panel overview; type: cell-based, human; conditions: for CC50: Homo sapiens, 60 cell, read-out: pLC50 MG_MID (converted); for cytotoxicity in NCI screen: in words; for pTGI MG_MID: mean graph midpoint over all tested cell lines; for pTGI No. giving positive results: number of cell lines for which TGI ≤100 μM; for cellular lines with 50% growth inhibition at submicromolar concentrations: number of cell lines of those tested
Outline: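 Five-dose NCI standard protocol screen of test compound against 60 human tumour lines from nine cancer types. pGI₅₀, pTGI and pLC₅₀ are −log molar concentrations giving 50% net growth inhibition, total growth inhibition and 50% net cell death. MG_MID is the arithmetic mean over all tested lines. Counts give the lines with each value ≤100 μM. Where an effect was not reached, the highest tested concentration was used.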

[3] = test system: purified tubulin; test: Assembly of purified tubulin; type: biochemical; conditions: data not presented
[4] = test system: K562 cells; test: Annexin V-FITC/PI staining flow cytometry; type: cell-based, human; conditions: 10 μM, 24 h
Outline: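 K562 cells were grown in RPMI 1640 with 5% FBS and antibiotics at 37 °C in 5% CO₂, then exposed to test compound for 24 h. Cells were harvested, centrifuged at 800 rpm for 10 min and washed in PBS. 10⁵ cells per sample were stained with annexin V-FITC plus PI for 15 min in the dark. Flow cytometry read FL1 (530 nm) and FL3 (>575 nm) over 10,000 events. Areas: C1 necrotic, C2 late apoptotic, C3 viable, C4 early apoptotic.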

[5] = test system: K562 cells; test: Cell morphology under light microscopy; type: cell-based, human; conditions: K562, 48 h, 10 and 25 μM
Outline: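 K562 cells, cultured in medium with 5% FBS, 100 U/mL penicillin and 100 μg/mL streptomycin at 37 °C under 5% CO₂, were seeded at 8 × 10³/well and exposed to test compound for 48 h alongside untreated control. Morphology was then examined by light microscopy at 200× magnification.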

[6] = test system: K562 cells; test: Hoechst 33342 nuclear staining, fluorescence microscopy; type: cell-based, human; conditions: 10 μM, 48 h
Outline: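 K562 cells were plated at 8 × 10³/well on poly-D-lysine-coated plates and left to adhere overnight. They were prestained with Hoechst 33342 in medium for 30 min, washed with PBS and resuspended in medium, then given test compound or vehicle for 48 h.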

[7] = test system: pro-caspase 6; test: Western blotting analysis of pro-caspase 6; type: cell-based, human; conditions: K562, 10 μM, 48 h
Outline: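 K562 cells were seeded at 1.5 × 10⁵/well and treated 48 h with 10 μM test compound. Lysate protein was measured by Lowry assay, run on SDS-PAGE and transferred to nitrocellulose. Pro-caspase 3 and 6 were detected with specific alkaline phosphatase-conjugated antibodies. Loading was checked by Ponceau red and β-actin immunoblot, and bands were quantified by densitometry. Blots are representative of at least three experiments.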

Row | Compound | inhibition of colchicine binding to tubulin [1] | CC50 [2] [µM] | cytotoxicity in NCI screen [2] | pTGI MG_MID [2] | pTGI No. giving positive results [2] | cellular lines with 50% growth inhibition at submicromolar concentrations [2] | effects on the assembly of purified tubulin [3] | necrotic cells [4] | morphological changes [5] | nuclear morphology typical of apoptosis [6] | reduction in the level of pro-caspase 6 [7] [%]
1 | NC(=O)c1cc(Cl)ccc1NC(=O)COc1ccccc1 [Compound 17f, 5-Chloro-2-(2-phenoxyacetamido)benzamide] | negligible effects | > 100 | low cytotoxicity | 4.14 | 10 | 3 of 57 | negligible effects | – | – | – | –
2 | NC(=O)c1cc(I)ccc1NC(=O)COc1ccccc1 [Compound 17j, 5-Iodo-2-(2-phenoxyacetamido)benzamide] | negligible effects | > 89.1 | low cytotoxicity | 4.45 | 25 | 44 of 56 | negligible effects | no necrotic cells were detected | remarkable reduction in cell number and cell size | chromatin condensation and nuclear fragmentation | −20
3 | COc1ccc(NC(=O)COc2ccccc2)c(C(N)=O)c1 [Compound 17r, 5-Methoxy-2-(2-phenoxyacetamido)benzamide] | negligible effects | > 97.7 | low cytotoxicity | 4.31 | 25 | 30 of 56 | negligible effects | – | – | – | –
4 | COc1cc(NC(=O)COc2ccccc2)c(C(N)=O)cc1OC [Compound 17u, 4,5-Dimethoxy-2-(2-phenoxyacetamido)benzamide] | negligible effects | > 93.3 | low cytotoxicity | 4.31 | 23 | 26 of 58 | negligible effects | – | remarkable reduction in cell number and cell size | chromatin condensation and nuclear fragmentation | −50

From paper PMC4593655 (Bioorganic & medicinal chemistry, 2015)
